Measurements as given in ChEMBL document CHEMBL1122581, “Antiviral activity of C-5 substituted tubercidin analogues” (1984).
Converted amounts (≈) assume the structure as drawn.

Columns and labels:
Type in all cases: functional
[1] = test system: Human alphaherpesvirus 1; test: Compound was tested for the concentration required to reduce HSV-1 (KOS) induced cytopathogenicity by 50% in primary rabbit kidney cell cultures
[2] = test system: HeLa; test: Compound was tested for the concentration required to cause a microscopically detectable alteration in normal cell morphology in HeLa cell cultures; details: Homo sapiens, read-out: Min cytotoxic concentration
Outline: (§1)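 Uninfected cell monolayers were run in parallel with the antiviral assays and exposed to compound for the same period as the infected cultures. The end point was the lowest concentration giving a microscopically detectable disruption of normal cell morphology.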

[3] = test system: Human alphaherpesvirus 2; test: Compound was tested for the concentration required to reduce HSV-2 (G) induced cytopathogenicity by 50% in primary rabbit kidney cell cultures
[4] = test system: L1210; test: Dose required to inhibit proliferation of L-1210 Cells by 50%; details: Mus musculus, read-out: ID50 (the source's name)
Outline: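 Inhibition of proliferation of murine leukemia L-1210 cells in exponential growth phase. ID50 is the dose inhibiting cell proliferation by 50%, given plus or minus standard deviation.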

[5] = organism: Oryctolagus cuniculus; test: Compound was tested for the concentration required to cause a microscopically detectable alteration in normal cell morphology in primary rabbit kidney cell cultures; details: read-out: Min cytotoxic concentration; outline: as §1
[6] = test system: Coxsackievirus B4; test: Compound was tested for the concentration required to reduce coxsackie virus B4 induced cytopathogenicity by 50% in HeLa cell cultures; details: Enterovirus B
[7] = test system: Human respirovirus 3; test: Compound was tested for the concentration required to reduce parainfluenza virus type 3 induced cytopathogenicity by 50% in Vero cell cultures
[8] = test system: Poliovirus 1; test: Concentration required to reduce polio virus type 1 induced cytopathogenicity by 50% in HeLa cell cultures.; details: Enterovirus C
[9] = test system: Vero; test: Compound was tested for the concentration required to cause a microscopically detectable alteration in normal cell morphology in Vero cell cultures; details: Chlorocebus sabaeus, read-out: Min cytotoxic concentration; outline: as §1
[10] = test system: Mammalian orthoreovirus 1; test: Compound was tested for the concentration required to reduce reovirus type 1 induced cytopathogenicity by 50% in Vero cell cultures
[11] = test system: Vesicular stomatitis virus; test: Compound was tested for the concentration required to reduce vesicular stomatitis virus induced cytopathogenicity by 50% in HeLa cell cultures
[12] = test system: Vesicular stomatitis virus; test: Compound was tested for the concentration required to reduce vesicular stomatitis virus induced cytopathogenicity by 50% in primary rabbit kidney cell cultures
[13] = test system: Coxsackievirus B4; test: Compound was tested for the concentration required to reduce coxsackie virus B4 induced cytopathogenicity by 50% in Vero cell cultures; details: Enterovirus B
[14] = test system: Sindbis virus; test: Compound was tested for the concentration required to reduce sindbis virus induced cytopathogenicity by 50% in Vero cell cultures
[15] = test system: Human alphaherpesvirus 1; test: Concentration required to reduce HSV-1 (KOS) induced cytopathogenicity by 50% in primary rabbit kidney cell cultures.
[16] = test system: HeLa; test: Concentration required to cause a microscopically detectable alteration in cell morphology in HeLa cell cultures.; details: Homo sapiens, read-out: Min cytotoxic concentration; outline: as §1
[17] = test system: Human alphaherpesvirus 2; test: Concentration required to reduce HSV-2 (G) induced cytopathogenicity by 50% in primary rabbit kidney cell cultures.
[18] = organism: Oryctolagus cuniculus; test: Concentration required to cause a microscopically detectable alteration in cell morphology in primary rabbit kidney cell cultures.; details: read-out: Min cytotoxic concentration; outline: as §1
[19] = test system: Coxsackievirus B4; test: Concentration required to reduce coxsackie virus B4 induced cytopathogenicity by 50% in vero cell cultures.; details: Enterovirus B
[20] = test system: Coxsackievirus B4; test: Concentration required to reduce coxsackie virus 4 induced cytopathogenicity by 50% in HeLa cell cultures.; details: Enterovirus B
[21] = test system: Human respirovirus 3; test: Concentration required to reduce parainfluenza virus type 3 induced cytopathogenicity by 50% in vero cell cultures.
[22] = test system: Vero; test: Concentration required to cause a microscopically detectable alteration in cell morphology in vero cell cultures.; details: Chlorocebus sabaeus, read-out: Min cytotoxic concentration; outline: as §1
[23] = test system: Sindbis virus; test: Concentration required to reduce sindbis virus induced cytopathogenicity by 50% in vero cell cultures.
[24] = test system: Vesicular stomatitis virus; test: Concentration required to reduce vesicular stomatitis virus induced cytopathogenicity by 50% in primary rabbit kidney cell cultures.
[25] = test system: Mammalian orthoreovirus 1; test: Concentration required to reduce reovirus type 1 induced cytopathogenicity by 50% in vero cell cultures.
[26] = test system: Vesicular stomatitis virus; test: Concentration required to reduce vesicular stomatitis virus induced cytopathogenicity by 50% in HeLa cell cultures.

Compound | IC50 [4] | MIC [8] | MIC [15] | MCC [16] | MIC [17] | MCC [18] | MIC [19] | MIC [20] | MIC [21] | MCC [22] | MIC [23] | MIC [24] | MIC [25] | MIC [26] | also measured
Nc1ncnc2c1ncn2C[C@@H](O)CO | 170 µg/mL (≈ 813 µM) | > 400 µg/mL |  |  |  |  |  |  |  |  |  |  |  |  | MIC [1]: > 400 µg/mL; MCC [2]: > 400 µg/mL; MIC [3]: > 400 µg/mL; MCC [5]: ≥ 400 µg/mL; MIC [6]: > 400 µg/mL; MIC [7]: 20 µg/mL (≈ 95.6 µM); MCC [9]: > 400 µg/mL; MIC [10]: 70 µg/mL (≈ 335 µM); MIC [11]: 10 µg/mL (≈ 47.8 µM); MIC [12]: 10 µg/mL (≈ 47.8 µM); MIC [13]: 400 µg/mL (≈ 1910 µM); MIC [14]: > 400 µg/mL
Nc1ncnc2c1cc(Br)n2C1O[C@H](CO)[C@@H](O)[C@H]1O (stereo partly specified) | 36.5 µg/mL (≈ 106 µM) | 150 µg/mL (≈ 435 µM) | > 400 µg/mL | 400 µg/mL | > 400 µg/mL | > 400 µg/mL | 70 µg/mL (≈ 203 µM) | > 200 µg/mL | 70 µg/mL (≈ 203 µM) | 400 µg/mL | > 200 µg/mL | 300 µg/mL (≈ 869 µM) | 70 µg/mL (≈ 203 µM) | 400 µg/mL (≈ 1160 µM) | 
Nc1ncnc2c1c(Br)c(Br)n2C1O[C@H](CO)[C@@H](O)[C@H]1O (stereo partly specified) | 2.31 µg/mL (≈ 5.45 µM) | > 10 µg/mL | > 100 µg/mL | 40 µg/mL | > 40 µg/mL | 100 µg/mL | 10 µg/mL (≈ 23.6 µM) | > 10 µg/mL | > 10 µg/mL | 40 µg/mL | > 10 µg/mL | > 40 µg/mL | 10 µg/mL (≈ 23.6 µM) | > 10 µg/mL | 
Nc1ncnc2c1c(CCCO)cn2C1O[C@H](CO)[C@@H](O)[C@H]1O (stereo partly specified) | 1.28 µg/mL (≈ 3.95 µM) | 7 µg/mL (≈ 21.6 µM) | 7 µg/mL (≈ 21.6 µM) | 40 µg/mL | > 10 µg/mL | > 40 µg/mL | 7 µg/mL (≈ 21.6 µM) | 7 µg/mL (≈ 21.6 µM) | 2 µg/mL (≈ 6.17 µM) | 40 µg/mL | > 10 µg/mL | 7 µg/mL (≈ 21.6 µM) | 2 µg/mL (≈ 6.17 µM) | 2 µg/mL (≈ 6.17 µM) | 
Nc1ncnc2c1c(/C=C/Br)cn2C1O[C@H](CO)[C@@H](O)[C@H]1O (stereo partly specified) | 7.84 µg/mL (≈ 21.1 µM) | > 1 µg/mL | > 1 µg/mL | 4 µg/mL | > 1 µg/mL | > 4 µg/mL | > 1 µg/mL | > 1 µg/mL | 1 µg/mL (≈ 2.69 µM) | 4 µg/mL | > 1 µg/mL | > 1 µg/mL | 1 µg/mL (≈ 2.69 µM) | > 1 µg/mL | 
Nc1ncnc2c1c(Cl)c(Cl)n2C1O[C@H](CO)[C@@H](O)[C@H]1O (stereo partly specified) | 10.1 µg/mL (≈ 30.1 µM) | > 10 µg/mL | > 40 µg/mL | 40 µg/mL | > 40 µg/mL | 40 µg/mL | > 10 µg/mL | > 10 µg/mL | > 10 µg/mL | 40 µg/mL | > 10 µg/mL | > 40 µg/mL | > 10 µg/mL | > 10 µg/mL | 
N#C/C=C/c1cn(C2O[C@H](CO)[C@@H](O)[C@H]2O)c2ncnc(N)c12 (stereo partly specified) | 1.36 µg/mL (≈ 4.29 µM) | 4 µg/mL (≈ 12.6 µM) | 2 µg/mL (≈ 6.3 µM) | 4 µg/mL | 20 µg/mL (≈ 63 µM) | 100 µg/mL | > 10 µg/mL | 1 µg/mL (≈ 3.15 µM) | 7 µg/mL (≈ 22.1 µM) | 100 µg/mL | > 40 µg/mL | 20 µg/mL (≈ 63 µM) | 20 µg/mL (≈ 63 µM) | 0.4 µg/mL (≈ 1.26 µM) | 
CC(O)c1cn(C2O[C@H](CO)[C@@H](O)[C@H]2O)c2ncnc(N)c12 (stereo partly specified) | 0.111 µg/mL (≈ 0.358 µM) | 0.2 µg/mL (≈ 0.645 µM) | 2 µg/mL (≈ 6.45 µM) | 40 µg/mL | 7 µg/mL (≈ 22.6 µM) | 10 µg/mL | 2 µg/mL (≈ 6.45 µM) | 0.7 µg/mL (≈ 2.26 µM) | 0.7 µg/mL (≈ 2.26 µM) | 40 µg/mL | 7 µg/mL (≈ 22.6 µM) | 0.4 µg/mL (≈ 1.29 µM) | 0.4 µg/mL (≈ 1.29 µM) | 0.2 µg/mL (≈ 0.645 µM) | 
COC(C)c1cn(C2O[C@H](CO)[C@@H](O)[C@H]2O)c2ncnc(N)c12 (stereo partly specified) | 0.404 µg/mL (≈ 1.25 µM) | 0.7 µg/mL (≈ 2.16 µM) | 20 µg/mL (≈ 61.7 µM) | 10 µg/mL | > 40 µg/mL | 100 µg/mL | 2 µg/mL (≈ 6.17 µM) | 0.7 µg/mL (≈ 2.16 µM) | 2 µg/mL (≈ 6.17 µM) | 100 µg/mL | > 40 µg/mL | > 40 µg/mL | > 1 µg/mL | > 10 µg/mL | 
